S100A4 MyoIIA: S100A4-myosin IIA interaction inhibition | inhibition, % at 10.7 µM | S100A4/TAMRA-MyoIIA peptide fluorescence polarization | 0.14% of 360,000 active;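 active = mean inhibition of at least 70% across replicates, with every replicate also reaching that level; inconclusive = mean inhibition reaches 70% but some replicates fall short; inactive = mean inhibition below 70%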
Target sequence (P26447 whole entry, looked up): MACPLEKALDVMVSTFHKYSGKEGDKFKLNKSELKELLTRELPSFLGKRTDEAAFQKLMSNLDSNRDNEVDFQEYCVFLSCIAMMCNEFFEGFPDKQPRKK
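Material: human S100A4 monomer with TAMRA-labelled myosin IIA peptide; buffer or medium: HEPES pH 7.2 with CaCl2, KCl, NaCl, DTT, Triton; compound dosing: one concentration per compound; schedule: 5 min incubation before reading; benchmarks: neutral control DMSO, positive control TFP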
Vif imaging: inhibitors of HIV Vif | HEK293T cells, Vif self-association by quenched fluorescence, imaging, 24 h | inhibition, % at 7.49 µM | 0.35% of 340,000 active | AID 602346; in the data active = inhibition above about 50%, passing the limit was not always enough; inconclusive = no clear call, values can overlap the other calls; inactive = below about 31%
miR-122 sensor: blocks miR-122 activity in Huh7 sensor cells. Huh7 miR-122 Renilla luciferase sensor, 48 h; neutral wells = 0, positive control = 100. activation (reporter increase), % at 12.5 µM. 0.3% of 340,000 active. AID 602342;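 active = mean replicate activation score at least 90 and every replicate individually at or above 90; inconclusive = only one of the two criteria met; inactive = neither criterion met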;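 note: higher luciferase means less miR-122 activity so hits act as miR-122 inhibitors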
Env fusion inh: blocks HIV Env-driven cell-cell fusion. HeLa-JRFL Env/CEM21 cell fusion, luciferase. inhibition, % at 12.3 µM. 1.1% of 360,000 active;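 active = mean replicate inhibition score of at least 50 and every replicate individually at or above 50; inconclusive = only one of the two criteria met; inactive = mean below 50 and not all replicates reaching 50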;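 note: 0% = plate neutral controls and 100% = maraviroc near 300 nM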
rRNA inh HTS: selective bacterial rRNA inhibition in E. coli; GFP signal change (wild-type ribosome), % (test concentration not listed); E. coli WT GFP vs humanized-ribosome RFP mutants, fluorescence, 24 h; active compounds read low; DMSO median 0, no signal -100; 1.6% of 350,000 active;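 active = significant combined selectivity score with lowered wild-type GFP, culture density cut under 30%, mutant RFP and density less affected; inactive = any of these conditions unmet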
FN deposition inh: fibronectin deposition inhibition; AH1F fibroblasts, Alexa488-fibronectin deposition fluorescence, overnight; inhibition, % at 12.6 µM; 0.086% of 350,000 active; AID 743247;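 active = mean inhibition across replicates of 30% or more, regardless of how many single replicates reach that level; inconclusive = mean under 30% yet at least half of replicates reach 30%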;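 note: positive control wells lacked labelled fibronectin entirely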
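Material – AH1F fibroblast monolayer, labelled fibronectin deposition · Reagent – labelled fibronectin 24 nM · Timing – 1 h adhesion, overnight exposure · Measured by – fluorescence at 485 nm excitation, 525 nm emission · Read-out – inhibition of fibronectin deposition signal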
Numbers without * were called inactive; ? = inconclusive; / = not tested or not shown; [ ] = remark or other dose. In the library only some 2.6% were active in any assay of this set; here they are far more common.

SMILES	S100A4 MyoIIA	Vif imaging	miR-122 sensor	Env fusion inh	rRNA inh HTS	FN deposition inh
COc1ccc(S(=O)(=O)NC2CCCCC2)c(C)c1C	/	-10	111*	/	/	/
CC(C)C#Cc1cnc2c(c1)C(=O)N([C@@H](C)CO)C[C@H](C)[C@@H](CN(C)C(=O)Nc1cc(F)ccc1F)O2	0	/	2[16.7 µM]	-4[16.7 µM]	1	/
C[C@H](CO)N1C[C@H](C)[C@@H](CN(C)S(C)(=O)=O)Oc2c(NC(=O)Cc3ccccc3)cccc2C1=O	4	/	13	-38	2	30*
O=C(CSC(=S)N1CCCC1)c1cc(Br)cc(Br)c1O	-6	/	/	-11	-30*	/
COc1ccccc1C(=O)Nc1ccc2c(c1)OC[C@@H](C)N(C)C[C@@H](C)[C@@H](OC)CN(C)C2=O	5	/	9[16.7 µM]	6[16.7 µM]	2	3
Cc1ccc(NC(=O)CCCOc2ccccc2)cc1S(=O)(=O)N1CCOCC1	-9	-9	-3	10	-17	0
COc1ccc(CCNC(=O)CO/N=C/c2cc3c(cc2Br)OCO3)cc1OC	6	-9	-2	12	-36*	9
O=C(COC(=O)C1CC1)NCCc1ccccc1	3	24	-2	4	/	2
C[C@@H]1CN([C@@H](C)CO)C(=O)c2cccc(NC(=O)C3CCOCC3)c2O[C@@H]1CN(C)Cc1ccc(C(F)(F)F)cc1	-1	/	2[16.7 µM]	/	4	/
CN1CCc2c(sc(NC(=O)C3COc4ccccc4O3)c2C(N)=O)C1 (stereo unspecified)	106*	-1	/	-35	9	2
CC(=O)c1cccc(S(=O)(=O)N2CCC(c3nc4ccccc4[nH]3)CC2)c1	2	7	-1	-5	2	-8
Cc1cc(Cl)c(S(=O)(=O)Nc2ccc3c(c2)OCCO3)cc1OCC(=O)NC1CCCCC1	/	-4	157*	-23	/	3
O=C(c1cccs1)N1CCCc2ccccc21	-2	7	-5	/	-24*	/
CC(OC(=O)c1snc(C(=O)NC2CCCCC2)c1N)C(=O)NC(C)(C)C (stereo unspecified)	/	/	2	?	/	2
CNC[C@@H]1Oc2ccc(NS(=O)(=O)c3cccs3)cc2C(=O)N([C@@H](C)CO)C[C@@H]1C	-1	/	-4[16.7 µM]	/	2	-7
CCOC(=O)C1=C(CC)Nc2ccccc2N=C1NC(=O)Nc1ccc(Cl)c(Cl)c1	1	17	36	114*	-56	-7
COc1ccccc1NC(=O)Nc1nc2ccc(S(N)(=O)=O)cc2s1	1	-6	6	-70	-16*	8
Cc1ccc(-c2nnc(SCC(=O)Nc3ccccc3F)o2)cc1	-6	-1	/	66*	9	-4
N#CC1=C(N)Oc2c(ccc3cccnc23)C1c1ccccc1 (stereo unspecified)	-2	18	-64	13	-1	36*
CN1C(=O)c2cc(NC(=O)c3ccccc3)ccc2OC[C@@H]2O[C@H](CC(=O)NC3CCCC3)CC[C@H]21	-4	/	-6[16.7 µM]	/	0	-9
O=C(O)CCC(=O)NCc1c(Cl)cccc1Sc1ccc(Cl)cc1	-1	-4	-2	-8	-25*	0
CCn1c(SCC(=O)NCC2CCCO2)nnc1-c1ccc(Cl)cc1 (stereo unspecified)	-1	54*	6	7	10	5
CO[C@H]1CN(C)C(=O)c2cc(NC(=O)NC3CCCC3)ccc2OC[C@H](C)NC[C@@H]1C	/	/	/	/	3	-11
C[C@H](CO)N1C[C@H](C)[C@@H](CN(C)C(=O)c2cc(Cl)cc(Cl)c2)OCc2ccccc2-c2ccccc2C1=O	2	/	/	/	1	8
COc1ccc2c3c(n(C)c2c1)[C@H](CO)N(Cc1ccccc1)CC31CCN(C(=O)c2ccccc2F)CC1	8	/	/	/	12	/
SMILES	S100A4 MyoIIA	Vif imaging	miR-122 sensor	Env fusion inh	rRNA inh HTS	FN deposition inh
C[C@@H]1CN([C@H](C)CO)C(=O)c2cc(NC(=O)Nc3ccc4c(c3)OCO4)ccc2O[C@@H](C)CCCCO[C@H]1CN(C)C(=O)C1CCCCC1	-9	/	-9[16.7 µM]	37[16.7 µM]	-1	/
COc1ccc2nc(C)cc(Nc3ccc(C)cc3)c2c1	0	6	-10	23	10	5
Cc1ccc(S(=O)(=O)N(C)C[C@@H]2OCCCC[C@@H](C)Oc3ccc(NC(=O)NC(C)C)cc3C(=O)N([C@H](C)CO)C[C@@H]2C)cc1	0	/	14[16.7 µM]	10[16.7 µM]	-2	-1
CC(C)NC(=O)Nc1ccc2c(c1)CC(=O)N([C@H](C)CO)C[C@H](C)[C@@H](CN(C)C(=O)NC1CCCCC1)O2	-7	/	5[16.7 µM]	-5[16.7 µM]	-1	-12
Cc1ccccc1CN1C(=O)c2ccccc2Sc2ccc(C(=O)O)cc21	-10	8	/	-2	-34*	2
O=C(c1cc(F)ccc1F)C1CCCN(C(=O)CCc2cnccn2)C1 (stereo unspecified)	-2	-5	/	-4	11	1
COc1cccc(C(=O)Nc2nnc(S(=O)(=O)N3CCCC3)s2)c1	3	-3	4	-11	1	2
Cc1ccc(-n2ncc(C(=O)NCC3CCN(C4CCCC4)C3)c2C2CCN(C(=O)OC(C)(C)C)CC2)cc1 (stereo unspecified)	3	0	-3	5	-1	-1
O=C(CSCc1ccc(Cl)cc1)NCCSCc1ccco1	-2	8	/	6	-34	-4
CCOC(=O)c1ccc(NC(=O)c2cccc(C)c2[N+](=O)[O-])cc1	-1	3	/	9	-3	/
Cc1noc(C)c1S(=O)(=O)N(C)C[C@@H]1OCCCC[C@H](C)Oc2ccc(NC(=O)C3CCCCC3)cc2C(=O)N([C@H](C)CO)C[C@H]1C	111*	/	11[16.7 µM]	-7[16.7 µM]	-3	/
CN1C(=O)c2cc(NC(=O)Cc3ccccc3)ccc2OC[C@@H]2O[C@@H](CC(=O)NCc3ccc(Cl)cc3)CC[C@H]21	/	/	-33[16.7 µM]	6[16.7 µM]	-7	7
CC[C@@]1(C(=O)OC)N[C@H](CN(C)C(=O)Nc2ccc(C(F)(F)F)cc2)[C@@H]2C(=O)N(Cc3ccccc3)C(=O)[C@@H]21	-3	-1	2	85*	-8	/
COC(=O)[C@]12C[C@H](CC(=O)NCc3cccc(C(F)(F)F)c3)C(=O)N(CCc3ccc(OC)c(OC)c3)C1=C[C@H](C(C)(C)C)O[C@@H]2C	-1	/	/	-10	4	-9
COc1ccc(NS(=O)(=O)c2cc(C)ccc2C)cc1	/	/	539*	/	/	/
